In the EternaBench riboswitch data:

System: MS2 coat protein
Test: apparent Kd, MS2 coat protein; higher = weaker binding; RNA-MaP array; FMN 200 µM where present
Summary of the method: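 On Illumina sequencing-chip clusters, designs were transcribed by stalled E. coli RNA polymerase and titrated with SNAP-549-labelled MS2 coat protein (0.7 or 1.5 nM, doubling to 3 µM), without and then with constant ligand, in 100 mM Tris-HCl pH 7.5, 80 mM KCl, 4 mM MgCl2, BSA, DTT, yeast tRNA and Tween-20. Apparent Kd is the median of filtered per-cluster curve fits to green signal normalised to red-channel RNA signal and control-cluster median Fmax.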

[1] = designed as: ON switch for flavin mononucleotide, no ligand
[2] = ligand present: flavin mononucleotide, designed as: ON switch for flavin mononucleotide
[3] = designed as: OFF switch for flavin mononucleotide, no ligand
[4] = ligand present: flavin mononucleotide, designed as: OFF switch for flavin mononucleotide

Sequence	apparent Kd [1] [µM]	apparent Kd [2] [µM]	apparent Kd [3] [µM]	apparent Kd [4] [µM]
ACAUGAGGAUCACCCAUGUUAAAUUAGGAUAUAUGACUGCACAUGAGGUUCACCCAUGUUCUACCGUAGAAGGGAUAAAUAAUU	0.0526	0.0594		
UUGGACGUCGUAGGAUAUGUAGGAUAUUCCUACAUGAGGAUCACCCAUGUUGACAUGGAAGAGGGACAGAAGGACGAUGUCCAU	0.606	0.0305		
AGAAGACAUGAGGAUCACCCAUGUAAGGAUAUUGGAGGUUAGGGAUGCUGGAGUUGGACAAGAAGGUACAGGUG			0.0528	0.0509
GGAUGAUUAAUAGGAUAUUAUUUGUAAAUUGGUUAAGAAGGAUUAAUGAUUUAAACGACCUGUUACAUGAGGAUCACCCAUGUU	0.0452	0.0352		
UGGUACUAGGGAGGAUAUGGGAAGAAACAUGAGGAUCACCCAUGUUUAAGAAUGCCGAGAGGCAACUAGAAGGCCCUAGUACCU	0.00975	0.00499		
GAACACGGAGGAUAUACAUGAGGAUCACCCAUGUUGAUCCUCAUUAAAAUUGAUAACUGUAGAAGGCCGUGAUA			0.0447	0.0222
CGGUACUGAGGAUAUACAUGAGGAUCACCCAUGUGUUCUAGCUAGCGUACUGGCAUUUGUAGAAGGCGGUGCUG			0.015	0.0564
UGGUUGGGAGGAUAUCCAAUAUAUGACAUGAGGAUCACCCAUGUUUCCACUCGUACCUCCGGAGAAGGCCCUUCCA			0.0231	0.022
GCACGGAUGGUAGGAUAUCAUUGCGAUUAGCUAUGAGAAGGGCCACAUGAGGAUCACCCAUGUCCUCUAAUUAGCCUUCCGUGC			0.101	0.101
UAUUUAAUCAUAGGAUAUAGUGUGAAAUUUGGACUAGAAGGAUGUAACAUGAGGAUCACCCAUGUGGUAAGUGGGACACAGUGA	0.106	0.177		
UUUAGUUCAGGAUAUGUAGAUUUUAACAUGAGGAUCACCCAUGUAGAUCCUGAAUUAACUACAGAAGGGAACAUUA			0.0213	0.0754
UGGAGGUCAGGAUAUGCAUGGCGGGACUUGCGUCGUGGCGUGCAGAAGGGACAUGAGGAUCACCCAUGUGGAGA			0.0886	0.112
GUUUUCGCAUGAGGAUAUGCUCGCAUUUCAAGAGCAGAAGGUAUGUCUAUAGACAUGAGGAUCACCCAUGUAUUUAACUUUGAA	0.232	0.0445		
CGCACUGAUAGAGGAUAUGUUUAACAUGAGGAUCACCCAUGUGUACAAGUAUCAAUAUUUAUGUAACAGAAGGCUAUUAGUGCG			0.00577	0.00547
UUGCGCUGUCGAGAGGAUAUGCGGUGUUGGACAUGAGGAUCACCCAUGUUUGCGAUAGCUUUACGGUAGAAGGCUCUUCAGCUGC	0.0639	0.0359		
AACAGUGCUAAUAAAUAAGAUCUACAUGAGGAUCACCCAUGUAAGGAUAUCGUCAGGAAUACUGACGAGAAGGUACAUGCACUG			0.015	0.0259
GUUAUGUGAGGAUAUAUGUAGGAAACUACAUUAAGGGUAUCACAUGAGGAUCACCCAUGUAGAAGGCGCGUAGC			0.298	0.349
GCUUGUGAAGGAUAUACUGGAGGCGUGCGAUAGAAGCACGCACAUGAGGAUCACCCAUGUAGAAGGUCAGGCGU			0.0369	0.0445
AGAUAACAUAGUUAUCCGUAACGGACAUGAGGAUCACCCAUGUAGGAUAUGUUACUCAACGAGUAACAGAAGGACAUGAGUCUU			0.0173	0.102
AGAAACUACGAGAAGGACAUGAGAACCUUCAUUUACAUGAGGAUCACCCAUGUAGGAUAUCGUAGUUUCAGGAUCGUGAGAUCA			0.0456	0.232
CGUCAUUACUCAGGAUAUGCACCAUACUUGAGGGCAGAAGGGAGUACAUGAGGAUCACCCAUGUACUAUGGGCGCCUAAGAGGU			0.00826	0.0451

Sequence	apparent Kd [1] [µM]	apparent Kd [2] [µM]	apparent Kd [3] [µM]	apparent Kd [4] [µM]
GGCUGCGUUGUGAAGGAUAUCCGCGUCUGGACAUGAGGAUCACCCAUGUAUGCUUGGAUCGUGCCGGAGAAGGUCACGAAUGAUU	0.0345	0.0159		
CACGAGUGAGGAUAUAGAGAGGUGAGGCUGAAGUCGCAUAUCUAGAAGGCACAUGAGGAUCACCCAUGUCCCUC			0.481	0.503
UCAUAAAAGAUCCUAUUUAUCUACAUGAGGAUCACCCAUGUGCAGGAUAUGCUAUAUUUAAUAAAGCAGAAGGGCAAUAACCGC			0.127	0.309
GCGUAUUUAAUAUAUAUAAAACUGUCAGAAGGUGAUAAGACGACAUGAGGAUCACCCAUGUAAUUCAAGGAUAUGAUAAUGCGC	0.0373	0.0203		
GCACGAGACUAAGGAUAUGAUGUACCUAUAUGUGACAUGAGGAUCACCCAUGUGGUAAGUAUGAUUCAGAAGGUAGAGACGUGC	0.0282	0.0206		
UAUACUUACGAAGGAUAUGGUUACAUGAGGAUCACCCAUGUAUGUAUAUUGAUCUAGUAUUUUAACCAGAAGGUCGUGAGUAUA			0.0655	0.0534
GAUUACAUGAGGAUCACCCAUGUACAGGUGAUUCUCGGUACGAGAAGGGCGGAGGGUCACCACACGCAGGAUAUCGAGCAAAGG			0.231	0.0654
ACAUGAGGAUCACCCAUGUAUUUGUAGGAUAUACUCUAUUGUUUAUUACUCUAGUUAAAAUGUUUGUAGAAGGACAUUACAUGA			0.00681	0.00738
GAUCAACAUGAGGAUCACCCAUGUGAGGAUAUGAUACUAUGUACUUCGGUACAUAGUAUCAGAAGGCAUAUGAA			0.0567	0.0985
AAUAUAGAGCUGGUCUCAUAAUAAACAUGAGGAUCACCCAUGUAGGAUAUCAGCACGAUAAGUGCUGAGAAGGACAUCCAGCUC			0.0214	0.0471
AUUGUGUGAGGAUAUUAGUAGUAGAUGAAUGGAGUUGUGGCUGAGAAGGCACAUGAGGAUCACCCAUGUUCCUU			0.0223	0.0259
AUUUGAAAGUCAGGAUAUGGUAGAUUAUUCUUAUCAGAAGGGAUUAUUAUACUCAAGUACAUGAGGAUCACCCAUGUUAAAUCA	0.0226	0.013		
UUUAUACAUGAGGAUCACCCAUGUGAGGAUAUGCUUUAUUAUUAUUAUUAUUAUUAUUGCAGAAGGCACGUUAU			0.0393	0.0548
AAGUAGGUAGGAUAUGCAUAGAUAUACAUUCAUGUGGAUUUACAUGAGGAUCACCCAUGUAGAAGGACCUAAUA			0.0375	0.136
GCUGUCGCAUGAGGAUAUGGUCAGCUUUGCUGACCAGAAGGCAUGUCAAUAGACAUGAGGAUCACCCAUGUAGUUCGGGCGGCU	0.849	0.0761		
UGAGCAAGAGGAUAUACAAGGCGUGCGUGAGCACGAGGUUUACAUGAGGAUCACCCAUGUAGAAGGCUUGUUCU			0.0163	0.0344
AUUGUUAAGGUAGGAUAUAGUAAAAUGAUUUAGUUAGAAGGAUCUCACAUGAGGAUCACCCAUGUAAGAGGAUCACCCAUGUAU			0.0111	0.00945
GGAAAACAUGAGGAUCACCCAUGUGAGGAUAUCGAUGUCCAAAAACCAGUGCGGGACUCGAGAAGGCACUUGGA			0.0491	0.0263
GCUGUGGCAUGAGGAUAUGGACAGCUUUGCUGUCCAGAAGGCAUGUCAAUAGACAUGAGGAUCACCCAUGUAGUUAACACAGCA	0.498	0.0394		
CGUUCAGCGAACGAUACGAAUGGACAUGAGGAUCACCCAUGUAGAAGGACAGGAGAAUAACGACUGUAGGAUAUACAUUUAGUG			0.0411	0.0848
AUUAAAACAUAGGAUAUCGAAUUUAUUAUUUAACGAGAAGGAUGAACAUGAGGAUCACCCAUGUGGUAUCAUGG			0.149	0.308
